Source: ChEMBL document CHEMBL1150832, “Phenylnaphthalene compounds from the subterranean part of Vitex rotundifolia and their antibacterial activity against methicillin-resistant Staphylococcus aureus” (2001)
In brackets after ≈: the same amount, converted by molar mass. Activity calls are given as the source filed them. The calls are words filed in the database; no cut-off is given here.

Tests used:
[1] = tested on: Staphylococcus aureus; experiment: Antimicrobial activity against methicillin-sensitive Staphylococcus aureus ATCC 6538 at 100 ug after 20 hrs by agar plate diffusion assay; assay type: functional, organism-based
In short: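 Agar disk diffusion. Cells were grown on Mueller-Hinton agar at 37 °C for 24 h, resuspended in Mueller-Hinton broth to 108 CFU/mL and incubated again. They were then diluted to 105 CFU/mL and used to inoculate Mueller-Hinton agar plates. 6 mm disks loaded with 100 µg compound were placed on the plates and incubated 20 h at 37 °C. Inhibition zones >10 mm were scored positive.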

[2] = tested on: Staphylococcus aureus; experiment: Antimicrobial activity against methicillin-resistant Staphylococcus aureus 0004 at 100 ug after 20 hrs by agar plate diffusion assay; assay type: functional, organism-based
In short: (§1)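 Disk diffusion against MRSA clinical isolates from Tokushima University Hospital. Cells were grown on Mueller-Hinton agar at 37 °C for 24 h, resuspended in Mueller-Hinton broth, and diluted to 10^5 CFU/mL to seed Mueller-Hinton agar plates. 6 mm disks loaded with 100 µg compound were incubated 20 h at 37 °C. Inhibition zones over 10 mm in diameter were scored positive.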

[3] = tested on: Staphylococcus aureus; experiment: Antimicrobial activity against methicillin-resistant Staphylococcus aureus 0009 at 100 ug after 20 hrs by agar plate diffusion assay; assay type: functional, organism-based; in short: as §1
[4] = tested on: Staphylococcus aureus; experiment: Antimicrobial activity against methicillin-resistant Staphylococcus aureus 0021 after 20 hrs by serial twofold dilution method; assay type: functional; settings: Staphylococcus aureus, 0021, 20 h
In short: (§2)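 Agar dilution MIC on Mueller-Hinton agar, following the Japanese Society for Antimicrobial Chemotherapy (1981) method. MRSA clinical isolates from Tokushima University Hospital were grown on Mueller-Hinton agar at 37 °C for 24 h, then resuspended in Mueller-Hinton broth. Suspensions of 1 × 10^6 CFU/mL were spotted with a replicating device. Plates were read after 20 h at 37 °C.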

[5] = tested on: Staphylococcus aureus; experiment: Antimicrobial activity against methicillin-resistant Staphylococcus aureus 0005 at 100 ug after 20 hrs by agar plate diffusion assay; assay type: functional, organism-based; in short: as §1
[6] = tested on: Staphylococcus aureus; experiment: Antimicrobial activity against methicillin-resistant Staphylococcus aureus 0017 at 100 ug after 20 hrs by agar plate diffusion assay; assay type: functional, organism-based; in short: as §1
[7] = tested on: Staphylococcus aureus; experiment: Antimicrobial activity against methicillin-resistant Staphylococcus aureus 0002 after 20 hrs by serial twofold dilution method; assay type: functional; settings: Staphylococcus aureus, 0002, 20 h; in short: as §2
[8] = tested on: Staphylococcus aureus; experiment: Antimicrobial activity against methicillin-resistant Staphylococcus aureus 0017 after 20 hrs by serial twofold dilution method; assay type: functional; settings: Staphylococcus aureus, 0017, 20 h; in short: as §2
[9] = tested on: Staphylococcus aureus; experiment: Antimicrobial activity against methicillin-resistant Staphylococcus aureus 0019 at 100 ug after 20 hrs by agar plate diffusion assay; assay type: functional, organism-based; in short: as §1
[10] = tested on: Staphylococcus aureus; experiment: Antimicrobial activity against methicillin-resistant Staphylococcus aureus 0021 at 100 ug after 20 hrs by agar plate diffusion assay; assay type: functional, organism-based; in short: as §1
[11] = tested on: Staphylococcus aureus; experiment: Antimicrobial activity against methicillin-resistant Staphylococcus aureus 0002 at 100 ug after 20 hrs by agar plate diffusion assay; assay type: functional, organism-based; in short: as §1
[12] = tested on: Staphylococcus aureus; experiment: Antimicrobial activity against methicillin-resistant Staphylococcus aureus 0019 after 20 hrs by serial twofold dilution method; assay type: functional; settings: Staphylococcus aureus, 0019, 20 h; in short: as §2
[13] = tested on: Staphylococcus aureus; experiment: Antimicrobial activity against methicillin-resistant Staphylococcus aureus 0016 at 100 ug after 20 hrs by agar plate diffusion assay; assay type: functional, organism-based; in short: as §1
[14] = tested on: Staphylococcus aureus; experiment: Antimicrobial activity against methicillin-resistant Staphylococcus aureus 0009 after 20 hrs by serial twofold dilution method; assay type: functional; settings: Staphylococcus aureus, 0009, 20 h; in short: as §2
[15] = tested on: Staphylococcus aureus; experiment: Antimicrobial activity against methicillin-resistant Staphylococcus aureus 0007 after 20 hrs by serial twofold dilution method; assay type: functional; settings: Staphylococcus aureus, 0007, 20 h; in short: as §2
[16] = tested on: Staphylococcus aureus; experiment: Antimicrobial activity against methicillin-resistant Staphylococcus aureus 0022 after 20 hrs by serial twofold dilution method; assay type: functional; settings: Staphylococcus aureus, 0022, 20 h; in short: as §2
[17] = tested on: Staphylococcus aureus; experiment: Antimicrobial activity against methicillin-resistant Staphylococcus aureus 0001 after 20 hrs by serial twofold dilution method; assay type: functional; settings: Staphylococcus aureus, 0001, 20 h; in short: as §2
[18] = tested on: Staphylococcus aureus; experiment: Antimicrobial activity against methicillin-resistant Staphylococcus aureus 0003 after 20 hrs by serial twofold dilution method; assay type: functional; settings: Staphylococcus aureus, 0003, 20 h; in short: as §2
[19] = tested on: Staphylococcus aureus; experiment: Antimicrobial activity against methicillin-resistant Staphylococcus aureus 0003 at 100 ug after 20 hrs by agar plate diffusion assay; assay type: functional, organism-based; in short: as §1
[20] = tested on: Staphylococcus aureus; experiment: Antimicrobial activity against methicillin-resistant Staphylococcus aureus 0012 after 20 hrs by serial twofold dilution method; assay type: functional; settings: Staphylococcus aureus, 0012, 20 h; in short: as §2
[21] = tested on: Staphylococcus aureus; experiment: Antimicrobial activity against methicillin-resistant Staphylococcus aureus 0020 at 100 ug after 20 hrs by agar plate diffusion assay; assay type: functional, organism-based; in short: as §1
[22] = tested on: Staphylococcus aureus; experiment: Antimicrobial activity against methicillin-resistant Staphylococcus aureus 0016 after 20 hrs by serial twofold dilution method; assay type: functional; settings: Staphylococcus aureus, 0016, 20 h; in short: as §2
[23] = tested on: Staphylococcus aureus; experiment: Antimicrobial activity against methicillin-resistant Staphylococcus aureus 0008 after 20 hrs by serial twofold dilution method; assay type: functional; settings: Staphylococcus aureus, 0008, 20 h; in short: as §2
[24] = tested on: Staphylococcus aureus; experiment: Antimicrobial activity against methicillin-resistant Staphylococcus aureus 0013 after 20 hrs by serial twofold dilution method; assay type: functional; settings: Staphylococcus aureus, 0013, 20 h; in short: as §2
[25] = tested on: Staphylococcus aureus; experiment: Antimicrobial activity against methicillin-resistant Staphylococcus aureus 0018 after 20 hrs by serial twofold dilution method; assay type: functional; settings: Staphylococcus aureus, 0018, 20 h; in short: as §2
[26] = tested on: Staphylococcus aureus; experiment: Antimicrobial activity against methicillin-resistant Staphylococcus aureus 0020 after 20 hrs by serial twofold dilution method; assay type: functional; settings: Staphylococcus aureus, 0020, 20 h; in short: as §2
[27] = tested on: Staphylococcus aureus; experiment: Antimicrobial activity against methicillin-resistant Staphylococcus aureus 0001 at 100 ug after 20 hrs by agar plate diffusion assay; assay type: functional, organism-based; in short: as §1
[28] = tested on: Staphylococcus aureus; experiment: Antimicrobial activity against methicillin-resistant Staphylococcus aureus 0007 at 100 ug after 20 hrs by agar plate diffusion assay; assay type: functional, organism-based; in short: as §1
[29] = tested on: Staphylococcus aureus; experiment: Antimicrobial activity against methicillin-resistant Staphylococcus aureus 0018 at 100 ug after 20 hrs by agar plate diffusion assay; assay type: functional, organism-based; in short: as §1
[30] = tested on: Staphylococcus aureus; experiment: Antimicrobial activity against methicillin-resistant Staphylococcus aureus 0006 at 100 ug after 20 hrs by agar plate diffusion assay; assay type: functional, organism-based; in short: as §1
[31] = tested on: Staphylococcus aureus; experiment: Antimicrobial activity against methicillin-resistant Staphylococcus aureus 0022 at 100 ug after 20 hrs by agar plate diffusion assay; assay type: functional, organism-based; in short: as §1
[32] = tested on: Staphylococcus aureus; experiment: Antimicrobial activity against methicillin-resistant Staphylococcus aureus 0012 at 100 ug after 20 hrs by agar plate diffusion assay; assay type: functional, organism-based; in short: as §1
[33] = tested on: Staphylococcus aureus; experiment: Antimicrobial activity against methicillin-resistant Staphylococcus aureus 0004 after 20 hrs by serial twofold dilution method; assay type: functional; settings: Staphylococcus aureus, 0004, 20 h; in short: as §2
[34] = tested on: Staphylococcus aureus; experiment: Antimicrobial activity against methicillin-resistant Staphylococcus aureus 0013 at 100 ug after 20 hrs by agar plate diffusion assay; assay type: functional, organism-based; in short: as §1
[35] = tested on: Staphylococcus aureus; experiment: Antimicrobial activity against methicillin-resistant Staphylococcus aureus 0008 at 100 ug after 20 hrs by agar plate diffusion assay; assay type: functional, organism-based; in short: as §1
[36] = tested on: Staphylococcus aureus; experiment: Antimicrobial activity against methicillin-resistant Staphylococcus aureus 0006 after 20 hrs by serial twofold dilution method; assay type: functional; settings: Staphylococcus aureus, 0006, 20 h; in short: as §2
[37] = tested on: Staphylococcus aureus; experiment: Antimicrobial activity against methicillin-resistant Staphylococcus aureus 0005 after 20 hrs by serial twofold dilution method; assay type: functional; settings: Staphylococcus aureus, 0005, 20 h; in short: as §2

Structure (SMILES)	Activity [1]	Activity [2]	MIC [4]	MIC [7]	MIC [8]	MIC [12]	MIC [14]	MIC [15]	MIC [16]	MIC [17]	MIC [18]	MIC [20]	MIC [22]	MIC [23]	MIC [24]	MIC [25]	MIC [26]	MIC [33]	MIC [36]	MIC [37]	other results
COc1cc(-c2c(O)c(C=O)cc3cc(OC)c(O)cc23)ccc1O	inactive																				
COc1cc(C[C@@H](CO)[C@H](CO)Cc2ccc(O)c(OC)c2)ccc1O	inactive																				
COc1cc2cc3c(c(-c4ccc(OC)c(OC)c4)c2cc1O)COC3=O	inactive																				
COc1ccc(-c2c(O)c(C=O)cc3ccc(O)c(OC)c23)cc1OC	inactive																				
COc1ccc(-c2c3c(cc4ccc(O)c(OC)c24)C(=O)OC3)cc1OC	inactive																				
COc1ccc(-c2cc(C=O)cc3ccc(O)c(OC)c23)cc1OC	inactive																				
COc1cc(-c2c3c(cc4cc(OC)c(O)cc24)C(=O)OC3)ccc1O [DETETRAHYDROCONIDENDRIN]	inactive	Active	> 64 µg/mL	8 µg/mL (≈ 22.7 µM)	> 64 µg/mL	> 64 µg/mL	> 64 µg/mL	16 µg/mL (≈ 45.4 µM)	> 64 µg/mL	> 64 µg/mL	8 µg/mL (≈ 22.7 µM)	> 64 µg/mL	16 µg/mL (≈ 45.4 µM)	8 µg/mL (≈ 22.7 µM)	> 64 µg/mL	> 64 µg/mL	4 µg/mL (≈ 11.4 µM)	> 64 µg/mL	8 µg/mL (≈ 22.7 µM)	8 µg/mL (≈ 22.7 µM)	Activity [3]: Active; Activity [5]: Active; Activity [6]: Active; Activity [9]: Active; Activity [10]: Active; Activity [11]: Active; Activity [13]: Active; Activity [19]: Active; Activity [21]: Active; Activity [27]: Active; Activity [28]: Active; Activity [29]: Active; Activity [30]: Active; Activity [31]: Active; Activity [32]: Active; Activity [34]: Active; Activity [35]: Active
COc1cc2c(cc1OC)C(O)c1c(C=O)cc3ccc(O)c(OC)c3c1-2 (stereo unspecified) [VITROFOLAL C]	inactive	Active	> 64 µg/mL	64 µg/mL (≈ 175 µM)	> 64 µg/mL	> 64 µg/mL	> 64 µg/mL	64 µg/mL (≈ 175 µM)	> 64 µg/mL	> 64 µg/mL	> 64 µg/mL	> 64 µg/mL	64 µg/mL (≈ 175 µM)	64 µg/mL (≈ 175 µM)	> 64 µg/mL	> 64 µg/mL	64 µg/mL (≈ 175 µM)	> 64 µg/mL	64 µg/mL (≈ 175 µM)	64 µg/mL (≈ 175 µM)	Activity [3]: Active; Activity [5]: Active; Activity [6]: Active; Activity [9]: Active; Activity [10]: Active; Activity [11]: Active; Activity [13]: Active; Activity [19]: Active; Activity [21]: Active; Activity [27]: Active; Activity [28]: Active; Activity [29]: Active; Activity [30]: Active; Activity [31]: Active; Activity [32]: Active; Activity [34]: Active; Activity [35]: Active
COc1cc2c(cc1OC)-c1c(c(C=O)cc3ccc(O)c(OC)c13)C2=O [VITROFOLAL D]	inactive	Active	> 64 µg/mL	16 µg/mL (≈ 43.9 µM)	> 64 µg/mL	> 64 µg/mL	> 64 µg/mL	16 µg/mL (≈ 43.9 µM)	> 64 µg/mL	> 64 µg/mL	32 µg/mL (≈ 87.8 µM)	> 64 µg/mL	16 µg/mL (≈ 43.9 µM)	16 µg/mL (≈ 43.9 µM)	> 64 µg/mL	> 64 µg/mL	16 µg/mL (≈ 43.9 µM)	> 64 µg/mL	16 µg/mL (≈ 43.9 µM)	16 µg/mL (≈ 43.9 µM)	Activity [3]: Active; Activity [5]: Active; Activity [6]: Active; Activity [9]: Active; Activity [10]: Active; Activity [11]: Active; Activity [13]: Active; Activity [19]: Active; Activity [21]: Active; Activity [27]: Active; Activity [28]: Active; Activity [29]: Active; Activity [30]: Active; Activity [31]: Active; Activity [32]: Active; Activity [34]: Active; Activity [35]: Active
COc1cc(-c2cc(C=O)cc3cc(OC)c(O)cc23)ccc1O [VITROFOLAL E]	inactive		> 64 µg/mL	> 64 µg/mL	> 64 µg/mL	> 64 µg/mL	> 64 µg/mL	> 64 µg/mL	> 64 µg/mL	> 64 µg/mL	> 64 µg/mL	> 64 µg/mL	> 64 µg/mL	> 64 µg/mL	> 64 µg/mL	> 64 µg/mL	64 µg/mL (≈ 197 µM)	> 64 µg/mL	> 64 µg/mL	> 64 µg/mL	
